Source: ChEMBL document CHEMBL4049452 (J Med Chem, 2017)

Tests used:
Glucagon receptor = Glucagon receptor (Homo sapiens, UniProt P47871); experiment: Agonist activity at human glucagon receptor expressed in HEK293 cells assessed as cAMP accumulation after 30 mins by HTRF assay; assay type: functional, cell-based
[1] = Tmax in C57/BL6 mouse at 1 mg/kg, sc by LC-MS/MS analysis; assay type: ADME, organism-based; details: in vivo
Method in brief: (§1)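 Female C57/Bl6 mice given single 1 mg/kg sc dose; animals sacrificed and blood collected at 0.083, 0.25, 1, 2, 4, 8, 16 and 24 h. Plasma analysed by LC-MS/MS after protein precipitation; parameters from mean plasma concentrations by noncompartmental analysis.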

[2] = Half life in C57/BL6 mouse at 1 mg/kg, sc by LC-MS/MS analysis; assay type: ADME, organism-based; details: in vivo; method in brief: as §1
[3] = molecular target: Glucagon-like peptide 1 receptor (Homo sapiens, UniProt P43220); experiment: Agonist activity at human GLP-1 receptor expressed in HEK293 cells assessed as cAMP accumulation after 30 mins by HTRF assay; assay type: functional, cell-based
[4] = AUC in C57/BL6 mouse at 1 mg/kg, sc by LC-MS/MS analysis; assay type: ADME, organism-based; details: in vivo; method in brief: as §1
[5] = Cmax in C57/BL6 mouse at 1 mg/kg, sc by LC-MS/MS analysis; assay type: ADME, organism-based; set-up: dose 1 mg/kg, route subcutaneous; details: in vivo; method in brief: as §1

Chain of Glucagon receptor (P47871 whole entry): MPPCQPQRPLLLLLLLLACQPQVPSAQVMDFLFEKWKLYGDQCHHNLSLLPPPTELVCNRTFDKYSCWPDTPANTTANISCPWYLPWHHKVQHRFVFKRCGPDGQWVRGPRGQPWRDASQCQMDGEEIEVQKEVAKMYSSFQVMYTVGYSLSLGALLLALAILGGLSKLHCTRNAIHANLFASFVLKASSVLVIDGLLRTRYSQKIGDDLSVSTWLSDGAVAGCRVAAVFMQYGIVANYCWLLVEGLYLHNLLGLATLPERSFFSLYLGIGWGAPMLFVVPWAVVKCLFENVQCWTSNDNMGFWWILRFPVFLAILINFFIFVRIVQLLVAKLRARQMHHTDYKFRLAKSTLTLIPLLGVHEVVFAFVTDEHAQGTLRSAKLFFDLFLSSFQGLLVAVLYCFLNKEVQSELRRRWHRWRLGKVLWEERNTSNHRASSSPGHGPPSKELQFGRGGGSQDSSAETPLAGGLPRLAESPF
Chain of Glucagon-like peptide 1 receptor (P43220 whole entry): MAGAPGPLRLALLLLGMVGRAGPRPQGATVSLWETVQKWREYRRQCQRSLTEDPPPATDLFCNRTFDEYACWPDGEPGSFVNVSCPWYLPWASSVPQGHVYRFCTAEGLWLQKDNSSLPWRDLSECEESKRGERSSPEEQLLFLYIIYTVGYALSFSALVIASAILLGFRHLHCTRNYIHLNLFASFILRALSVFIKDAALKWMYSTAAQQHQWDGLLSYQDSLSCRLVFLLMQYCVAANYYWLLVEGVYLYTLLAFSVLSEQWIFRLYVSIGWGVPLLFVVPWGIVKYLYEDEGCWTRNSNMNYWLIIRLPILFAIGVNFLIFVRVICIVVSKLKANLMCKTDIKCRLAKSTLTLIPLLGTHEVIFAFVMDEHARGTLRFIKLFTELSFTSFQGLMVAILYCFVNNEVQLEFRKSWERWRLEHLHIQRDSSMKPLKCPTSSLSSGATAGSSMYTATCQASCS

Compound | EC50 (Glucagon receptor) | Tmax [1] | half-life [2] | EC50 [3] | AUC [4] | Cmax [5]
CCCCCCCCCCCCCCCC(=O)N[C@@H](CCC(=O)NCCCC[C@H](NC(=O)[C@H](CO)NC(=O)[C@@H]1CCCN1C(=O)[C@@H]1CCCN1C(=O)[C@@H]1CCCN1C(=O)[C@H](C)NC(=O)CNC(=O)[C@H](CO)NC(=O)[C@H](CO)NC(=O)[C@@H]1CCCN1C(=O)CNC(=O)CNC(=O)[C@H](CC(N)=O)NC(=O)[C@H](CCCCN)NC(=O)[C@H](CC(C)C)NC(=O)[C@H](Cc1c[nH]c2ccccc12)NC(=O)[C@H](CCC(=O)O)NC(=O)[C@@H](NC(=O)[C@H](Cc1ccccc1)NC(=O)[C@H](CC(=O)O)NC(=O)[C@H](CCC(N)=O)NC(=O)[C@H](C)NC(=O)[C@H](CCCNC(=N)N)NC(=O)[C@H](CCCNC(=N)N)NC(=O)[C@H](CO)NC(=O)[C@H](CC(=O)O)NC(=O)[C@H](CCSC)NC(=O)[C@H](CCC(N)=O)NC(=O)[C@H](CCCCN)NC(=O)[C@H](CO)NC(=O)[C@H](CC(C)C)NC(=O)[C@H](CC(=O)O)NC(=O)[C@H](CO)NC(=O)[C@@H](NC(=O)[C@H](Cc1ccccc1)NC(=O)[C@@H](NC(=O)CNC(=O)[C@H](CCC(N)=O)NC(=O)[C@H](CO)NC(=O)[C@@H](N)Cc1cnc[nH]1)[C@@H](C)O)[C@H](C)O)[C@@H](C)CC)C(N)=O)C(N)=O | 0.0062 nM | 2 h | 2.2 h | 0.0052 nM | 17000 ng·h/mL | 3450 ng/mL
CC[C@H](C)[C@H](NC(=O)[C@H](Cc1ccccc1)NC(=O)[C@H](CC(C)C)NC(=O)[C@H](CCCNC(=N)N)NC(=O)[C@@H](NC(=O)[C@H](CCCNC(=N)N)NC(=O)[C@H](CCCNC(=N)N)NC(=O)[C@H](CO)NC(=O)[C@H](CC(=O)O)NC(=O)[C@H](CCSC)NC(=O)[C@H](CCC(N)=O)NC(=O)[C@H](CCCCN)NC(=O)[C@H](CO)NC(=O)[C@H](CC(C)C)NC(=O)[C@H](CC(=O)O)NC(=O)[C@H](CO)NC(=O)[C@@H](NC(=O)[C@H](Cc1ccccc1)NC(=O)[C@@H](NC(=O)CNC(=O)[C@H](CCC(=O)O)NC(=O)CNC(=O)[C@@H](N)Cc1cnc[nH]1)[C@@H](C)O)[C@@H](C)O)C(C)C)C(=O)N[C@@H](CCC(=O)O)C(=O)N[C@@H](Cc1c[nH]c2ccccc12)C(=O)N[C@@H](CC(C)C)C(=O)N[C@@H](CCCCN)C(=O)N[C@@H](CC(N)=O)C(=O)NCC(=O)NCC(=O)N1CCC[C@H]1C(=O)N[C@@H](CO)C(=O)N[C@@H](CO)C(=O)NCC(=O)N[C@@H](C)C(=O)N1CCC[C@H]1C(=O)N1CCC[C@H]1C(=O)N1CCC[C@H]1C(=O)N[C@@H](CO)C(N)=O | 58000 nM |  |  | 0.0018 nM |  | 
CCCCCCCCCCCCCCCC(=O)N[C@@H](CCC(=O)NCCCC[C@H](NC(=O)[C@@H]1CCCN1C(=O)[C@@H]1CCCN1C(=O)[C@@H]1CCCN1C(=O)[C@H](C)NC(=O)CNC(=O)[C@H](CO)NC(=O)[C@H](CO)NC(=O)[C@@H]1CCCN1C(=O)CNC(=O)CNC(=O)[C@H](CC(N)=O)NC(=O)[C@H](CCCCN)NC(=O)[C@H](CC(C)C)NC(=O)[C@H](Cc1c[nH]c2ccccc12)NC(=O)[C@H](CCC(=O)O)NC(=O)[C@@H](NC(=O)[C@H](Cc1ccccc1)NC(=O)[C@H](CC(=O)O)NC(=O)[C@H](CCC(N)=O)NC(=O)[C@H](C)NC(=O)[C@H](CCCNC(=N)N)NC(=O)[C@H](CCCNC(=N)N)NC(=O)[C@H](CO)NC(=O)[C@H](CC(=O)O)NC(=O)[C@H](CCSC)NC(=O)[C@H](CCC(N)=O)NC(=O)[C@H](CCCCN)NC(=O)[C@H](CO)NC(=O)[C@H](CC(C)C)NC(=O)[C@H](CC(=O)O)NC(=O)[C@H](CO)NC(=O)[C@@H](NC(=O)[C@H](Cc1ccccc1)NC(=O)[C@@H](NC(=O)CNC(=O)[C@H](CCC(N)=O)NC(=O)[C@H](CO)NC(=O)[C@@H](N)Cc1cnc[nH]1)[C@@H](C)O)[C@@H](C)O)[C@@H](C)CC)C(N)=O)C(N)=O | 0.0063 nM |  |  | 0.0058 nM |  | 
CC[C@H](C)[C@H](NC(=O)[C@H](Cc1ccccc1)NC(=O)[C@H](CC(C)C)NC(=O)[C@H](CCCNC(=N)N)NC(=O)[C@@H](NC(=O)[C@H](C)NC(=O)[C@H](CCC(=O)O)NC(=O)[C@H](CCC(=O)O)NC(=O)[C@H](CCC(=O)O)NC(=O)[C@H](CCSC)NC(=O)[C@H](CCC(N)=O)NC(=O)[C@H](CCCCN)NC(=O)[C@H](CO)NC(=O)[C@H](CC(C)C)NC(=O)[C@H](CC(=O)O)NC(=O)[C@H](CO)NC(=O)[C@@H](NC(=O)[C@H](Cc1ccccc1)NC(=O)[C@@H](NC(=O)CNC(=O)[C@H](CCC(=O)O)NC(=O)CNC(=O)[C@@H](N)Cc1cnc[nH]1)[C@@H](C)O)[C@@H](C)O)C(C)C)C(=O)N[C@@H](CCC(=O)O)C(=O)N[C@@H](Cc1c[nH]c2ccccc12)C(=O)N[C@@H](CC(C)C)C(=O)N[C@@H](CCSC)C(=O)N[C@@H](CC(N)=O)C(=O)N[C@H](C(=O)N[C@@H](CCCCN)C(=O)N[C@@H](CCCNC(=N)N)C(=O)N[C@@H](CC(N)=O)C(=O)N[C@@H](CCCNC(=N)N)C(=O)NCC(=O)N[C@@H](C)C(=O)N1CCC[C@H]1C(=O)N1CCC[C@H]1C(=O)N1CCC[C@H]1C(=O)N[C@@H](CO)C(N)=O)[C@@H](C)O | > 100000 nM |  |  | 0.0012 nM |  | 
H-HGEGTFTSDLSKQMDSRRAQDFVEWLKNGGPSSGAPPPS-NH2 | 10000 nM |  |  | 0.0222 nM |  | 
H-HGEGTFTSDLSKQMDSRRAQDFVQWLKNGGPSSGAPPPS-NH2 | 42000 nM |  |  | 0.0558 nM |  | 
H-HSEGTFTSDLSKQMDSRRAQDFIEWLKNGGPSSGAPPPS-NH2 | 170 nM |  |  |  |  | 
H-HSQGTFTSDLSKQMDSRRAQDFIEWLKNG-NH2 | 0.0019 nM |  |  | 0.0082 nM |  | 
H-HSQGTFTSDLSKQMDSRRAQDFIEWLKNGGPSS-NH2 | 0.0089 nM |  |  | 0.0153 nM |  | 
H-HSQGTFTSDLSKQMDSRRAQDFIEWLKNGGPSSNNIA-NH2 | 0.0156 nM |  |  | 0.0172 nM |  | 
H-HSQGTFTSDLSKQMEEEAVRLFIEWLMNTKRNRGAPPPS-NH2 | 1.24 nM |  |  | 0.0022 nM |  | 
